Experimental data published in ChEMBL document CHEMBL1130234 (J Med Chem, 1997).

Columns and labels:
[1] = Antioxidant potential was assessed from reducing activity against 2,2,di-phenyl-1-picrylhydrazyl.
[2] = Partition coefficient (logP); assay type: physicochemical; details: octanol/water
[3] = tested on: HaCaT; assay: Antiproliferative (inhibition of cell growth) activity against HaCaT cells (human keratinocyte line); assay type: functional, cell-based
How it was run: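 HaCaT human keratinocytes treated for 48 h. Proliferation assessed by directly counting dispersed cells under a phase-contrast microscope; N = 3, significance versus control at P < 0.01.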

[4] = tested on: HaCaT; assay: Cytotoxic activity (2 uM) was measured by the amount of LDH (mU) release in HaCaT cells.; assay type: functional, Homo sapiens
How it was run: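 HaCaT cells exposed to test compound at 2 μM; LDH activity (mU) released into the culture medium measured and compared with vehicle control; N = 3.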

[5] = target: T1, Arachidonate 5-lipoxygenase (Bos taurus, UniProt Q9BEG3); assay: 5-LO inhibitory activity was determined by inhibition of LTB4 biosynthesis in bovine polymorphonuclear leukocytes (PMNL); assay type: functional, cell-based
T1 sequence (Q9BEG3 whole entry): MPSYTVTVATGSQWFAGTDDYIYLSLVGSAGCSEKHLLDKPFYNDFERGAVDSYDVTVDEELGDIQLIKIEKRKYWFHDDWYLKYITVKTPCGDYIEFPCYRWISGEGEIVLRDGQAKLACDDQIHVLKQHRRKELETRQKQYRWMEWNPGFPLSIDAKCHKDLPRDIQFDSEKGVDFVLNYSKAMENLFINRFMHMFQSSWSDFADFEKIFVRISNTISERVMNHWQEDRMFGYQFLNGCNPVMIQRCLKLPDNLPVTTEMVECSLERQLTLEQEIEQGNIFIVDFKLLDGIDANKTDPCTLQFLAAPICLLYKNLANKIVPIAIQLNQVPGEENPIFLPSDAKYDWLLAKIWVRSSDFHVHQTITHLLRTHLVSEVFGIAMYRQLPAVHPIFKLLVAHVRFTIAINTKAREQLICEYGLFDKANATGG
How it was run: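 LTB4 biosynthesis measured in bovine polymorphonuclear leukocytes, with NDGA as the standard inhibitor; N = 3 or more, significance versus control at P < 0.01.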

Structure (SMILES)	kDPPH [1]	logP [2]	IC50 [3]	LDH [4]	IC50 [5]
CC(=O)Oc1cccc2c1C(=O)c1c(cccc1OC(C)=O)C2	3.6 M⁻¹ s⁻¹	2.4	0.7 µM	314 mU	9 µM
O=C1c2c(O)cccc2C([C@@H]2O[C@H](CO)[C@@H](O)[C@H](O)[C@H]2O)c2cc(CO)cc(O)c21 (some centres not stated) [ALOIN]	< 2 M⁻¹ s⁻¹	1.83	> 5 µM	–	> 30 µM
O=C1c2cccc(OCc3ccccc3)c2Cc2c(OCc3ccccc3)cccc21	3.2 M⁻¹ s⁻¹	5.73	> 5 µM	–	–
CCSC1c2cccc(O)c2C(=O)c2c(O)cccc21	> 100 M⁻¹ s⁻¹	2.97	–	–	> 30 µM
O=C1C=CC(=O)c2c(O)ccc(O)c21 [NAPHTHAZALIN]	41.5 M⁻¹ s⁻¹	3.7	0.7 µM	247 mU	–
CC(=O)Oc1cccc2c1C(=O)c1c(O)cccc1C2	16.1 M⁻¹ s⁻¹	3.25	0.8 µM	243 mU	6 µM
O=C1c2c(O)cccc2Cc2cccc(O)c21 [ANTHRALIN]	24.2 M⁻¹ s⁻¹	–	–	294 mU	–
COc1cccc2c1C(=O)c1c(O)cccc1C2	4.6 M⁻¹ s⁻¹	3.44	3.1 µM	179 mU	–
CC(=O)C1c2cccc(O)c2C(=O)c2c(O)cccc21	17.6 M⁻¹ s⁻¹	3.49	2.6 µM	317 mU	18 µM
O=C1c2c(O)cccc2C(C(=O)c2ccccc2)c2cccc(O)c21	–	3.81	> 5 µM	–	–
O=C1c2c(O)cccc2C(C2c3cccc(O)c3C(=O)c3c(O)cccc32)c2cccc(O)c21	< 1 M⁻¹ s⁻¹	5.01	0.6 µM	263 mU	> 30 µM
c1ccc2c(c1)Cc1ccccc1C2	–	4.06	> 5 µM	–	> 30 µM
CN(C)C=C1c2cccc(O)c2C(=O)c2c(O)cccc21	16.2 M⁻¹ s⁻¹	3.18	2.1 µM	–	21 µM
O=C1c2c(O)cccc2C(SCc2ccccc2)c2cccc(O)c21	> 100 M⁻¹ s⁻¹	4.87	–	–	> 30 µM
Cc1cc(O)c2c(c1)Cc1cc(O)cc(O)c1C2=O [EMODIN ANTHRONE]	21.4 M⁻¹ s⁻¹	3.9	> 5 µM	114 mU	–
O=C(c1ccccc1O)c1ccccc1O [2,2'-DIHYDROXYBENZPHENONE]	2.1 M⁻¹ s⁻¹	2.66	> 5 µM	–	> 30 µM
N=C1c2c(O)cccc2Cc2cccc(O)c21	2.7 M⁻¹ s⁻¹	4.72	0.5 µM	137 mU	> 30 µM
COC1c2cccc(O)c2C(=O)c2c(O)cccc21	–	3.96	1.1 µM	146 mU	> 30 µM
Cc1cc(O)c2c(=O)c3c(O)cc(O)c4c5c(O)cc(O)c6c(=O)c7c(O)cc(C)c8c1c2c(c34)c(c78)c65 [HYPERICIN]	3.66 M⁻¹ s⁻¹	5.02	1.7 µM	159 mU	> 30 µM
Nc1cccc2c1C(=O)c1ccccc1C2	50.5 M⁻¹ s⁻¹	2.45	> 5 µM	–	28 µM
c1ccc2cc3ccccc3cc2c1	–	–	> 5 µM	131 mU	> 30 µM
N#Cc1ccc2c(c1O)C(=O)c1c(O)cccc1C2	> 100 M⁻¹ s⁻¹	3.16	4.2 µM	–	8 µM
O=C1c2c(O)cccc2C(Br)c2cccc(O)c21	12.7 M⁻¹ s⁻¹	3.94	> 5 µM	–	> 30 µM
CCCCc1ccc2c(c1O)C(=O)c1c(O)cccc1C2	6.5 M⁻¹ s⁻¹	5.89	> 5 µM	–	> 30 µM
COC(=O)c1cc(O)c2c(c1)Cc1cccc(O)c1C2=O	> 100 M⁻¹ s⁻¹	4.54	0.7 µM	340 mU	> 30 µM
COc1cccc2c1Cc1c(O)cccc1C2=O	< 2 M⁻¹ s⁻¹	2.6	> 5 µM	141 mU	–
CCCCC(=O)C1c2cccc(O)c2C(=O)c2c(O)cccc21	7 M⁻¹ s⁻¹	4.12	4.4 µM	214 mU	> 30 µM
O=C1c2cccc(O)c2Cc2c(O)cccc21	< 2 M⁻¹ s⁻¹	2.17	> 5 µM	144 mU	4 µM
